Laboratory results as given in ChEMBL document CHEMBL1125323, “Potent V2/V1a vasopressin antagonists with C-terminal ethylenediamine-linked retro-amino acids” (J Med Chem, 1992).

Key:
[1] = target: T1, Vasopressin receptor (Rattus norvegicus) (UniProt P48974+P30560+Q00788); test: Antivasopressor potency in terms of blood pressure response in rats anesthetized with urethane and pretreated with phenoxybenzamine; assay type: functional
Procedure, shortened: (§1)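 Rats anesthetized with urethane, pretreated with phenoxybenzamine; blood pressure responses recorded. USP posterior pituitary reference standard as agonist, given intravenously with antagonist. ED (nmol/kg) is the antagonist dose at which 2x units of agonist match the response to x units without antagonist, log-interpolated from doses above and below. In vivo pA2 uses assumed distribution volume 67 mL/kg.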

[2] = target: T1, Vasopressin receptor (Rattus norvegicus); test: Antiantidiuretic potency in terms of measuring changes in urine flow in water-loaded rats under ethanol anesthesia; assay type: functional
Procedure, shortened: (§2)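 Water-loaded rats under ethanol anesthesia; urine flow followed. USP posterior pituitary reference standard as agonist, all injections intravenous. Effective dose (nmol/kg) is the antagonist dose reducing the response to 2x units of agonist to that of x units alone, interpolated on a log scale between bracketing doses. pA2 = negative log of ED divided by assumed distribution volume 67 mL/kg.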

Vasopressin receptor [3] = target: T2, Vasopressin receptor (Rattus norvegicus, UniProt P48974+P30560+Q00788); test: Antivasopressor potency in terms of negative logarithm of the effective doses divided by the estimated volume of distribution; assay type: functional; procedure, shortened: as §1
Vasopressin receptor [4] = target: T2, Vasopressin receptor; test: Antiantidiuretic potency in terms of negative logarithm of the effective doses divided by the estimated volume of distribution; assay type: functional, Urine; procedure, shortened: as §2

Structure (SMILES) | ED [2] [nM/kg] | pA2 (Vasopressin receptor [3]) | pA2 (Vasopressin receptor [4]) | ED [1] [nM/kg]
CCOc1ccc(C[C@H]2NC(=O)CC3(CCCCC3)SSC[C@@H](C(=O)NCCNC(=O)[C@H](CCCN=C(N)N)NC(=O)[C@@H](N)CCCN=C(N)N)NC(=O)[C@H](CC(N)=O)NC(=O)[C@H](C(C)C)NC(=O)[C@H](Cc3ccccc3)NC2=O)cc1 |  | 7.93 | 7.61 | 
CCOc1ccc(C[C@H]2NC(=O)CC3(CCCCC3)SSC[C@H](C(=O)N3CCCC3C(=O)N[C@@H](CCCN=C(N)N)C(=O)NCCNC(=O)[C@H](N)CCCN=C(N)N)NC(=O)[C@@H](CC(N)=O)NC(=O)[C@H]([C@H](C)CC)NC(=O)[C@@H](Cc3ccccc3)NC2=O)cc1 (stereo partly drawn) | 0.57 |  |  | 0.36
CCOc1ccc(C[C@H]2NC(=O)CC3(CCCCC3)SSC[C@@H](C(=O)N[C@@H](CCCN=C(N)N)C(=O)NCC(=O)NCCNC(=O)[C@@H](N)CCCN=C(N)N)NC(=O)[C@H](CC(N)=O)NC(=O)[C@H](C(C)C)NC(=O)[C@H](Cc3ccccc3)NC2=O)cc1 |  | 7.96 | 7.87 | 
CCOc1ccc(C[C@H]2NC(=O)CC3(CCCCC3)SSC[C@@H](C(=O)N3CCC[C@H]3C(=O)NCCNC(=O)[C@H](N)CCCCN)NC(=O)[C@H](CC(N)=O)NC(=O)[C@H](C(C)C)NC(=O)[C@H](Cc3ccccc3)NC2=O)cc1 |  | 8.08 | 7.78 | 
CCOc1ccc(C[C@H]2NC(=O)CC3(CCCCC3)SSC[C@@H](C(=O)N3CCC[C@H]3C(=O)NCCNC(=O)[C@H](N)CCCN)NC(=O)[C@H](CC(N)=O)NC(=O)[C@H](C(C)C)NC(=O)[C@H](Cc3ccccc3)NC2=O)cc1 |  | 7.86 | 7.92 | 
CCOc1ccc(C[C@H]2NC(=O)CC3(CCCCC3)SSC[C@H](C(=O)N[C@H](CCCN=C(N)N)C(=O)NCC(=O)NCCNC(=O)[C@H](N)CCCN=C(N)N)NC(=O)[C@@H](CC(N)=O)NC(=O)[C@H](C(C)C)NC(=O)[C@@H](Cc3ccccc3)NC2=O)cc1 | 0.91 |  |  | 0.73
CCOc1ccc(C[C@H]2NC(=O)CC3(CCCCC3)SSC[C@@H](C(=O)N[C@@H](CCCN=C(N)N)C(=O)NCC(N)=O)NC(=O)[C@H](CC(N)=O)NC(=O)[C@H](C(C)C)NC(=O)[C@H](Cc3ccccc3)NC2=O)cc1 |  | 8.09 | 7.82 | 
CCOc1ccc(C[C@H]2NC(=O)CC3(CCCCC3)SSC[C@@H](C(=O)NCCNC(=O)[C@H](N)CCCN)NC(=O)[C@H](CC(N)=O)NC(=O)[C@H](C(C)C)NC(=O)[C@H](Cc3ccccc3)NC2=O)cc1 |  | 8.06 | 7.24 | 
CCOc1ccc(C[C@H]2NC(=O)CC3(CCCCC3)SSC[C@@H](C(=O)NCCNC(=O)[C@@H](N)CCCN)NC(=O)[C@H](CC(N)=O)NC(=O)[C@H](C(C)C)NC(=O)[C@H](Cc3ccccc3)NC2=O)cc1 |  | 7.8 | 7.55 | 
CCOc1ccc(C[C@H]2NC(=O)CC3(CCCCC3)SSC[C@H](C(=O)N3CCCC3C(=O)NCCNC(=O)[C@@H](N)CCCN=C(N)N)NC(=O)[C@@H](CC(N)=O)NC(=O)[C@H](C(C)C)NC(=O)[C@@H](Cc3ccccc3)NC2=O)cc1 (stereo partly drawn) | 0.81 |  |  | 0.48
CCOc1ccc(C[C@H]2NC(=O)CC3(CCCCC3)SSC[C@@H](C(=O)NCCNC(=O)[C@H](N)CCCCN)NC(=O)[C@H](CC(N)=O)NC(=O)[C@H](C(C)C)NC(=O)[C@H](Cc3ccccc3)NC2=O)cc1 |  | 7.92 | 7.76 | 
CCOc1ccc(C[C@H]2NC(=O)CC3(CCCCC3)SSC[C@@H](C(=O)N3CCC[C@H]3C(=O)N[C@@H](CCCN=C(N)N)C(=O)NCCNC(=O)[C@@H](N)CCCN=C(N)N)NC(=O)[C@H](CC(N)=O)NC(=O)[C@H](C(C)C)NC(=O)[C@H](Cc3ccccc3)NC2=O)cc1 |  | 8.15 | 7.68 | 
CCOc1ccc(C[C@H]2NC(=O)CC3(CCCCC3)SSC[C@H](C(=O)NCCNC(=O)[C@@H](CCCN=C(N)N)NC(=O)[C@H](N)CCCN=C(N)N)NC(=O)[C@@H](CC(N)=O)NC(=O)[C@H](C(C)C)NC(=O)[C@@H](Cc3ccccc3)NC2=O)cc1 | 1.8 |  |  | 0.86
CCOc1ccc(C[C@H]2NC(=O)CC3(CCCCC3)SSC[C@H](C(=O)N3CCCC3C(=O)NCCNC(=O)[C@@H](N)CCCCN)NC(=O)[C@@H](CC(N)=O)NC(=O)[C@H](C(C)C)NC(=O)[C@@H](Cc3ccccc3)NC2=O)cc1 (stereo partly drawn) | 1.2 |  |  | 0.57
CCOc1ccc(C[C@H]2NC(=O)CC3(CCCCC3)SSC[C@H](C(=O)N3CCCC3C(=O)N[C@H](CCCN=C(N)N)C(=O)NCCNC(=O)[C@H](N)CCCN=C(N)N)NC(=O)[C@@H](CC(N)=O)NC(=O)[C@H](C(C)C)NC(=O)[C@@H](Cc3ccccc3)NC2=O)cc1 (stereo partly drawn) | 1.4 |  |  | 0.51
CCOc1ccc(C[C@H]2NC(=O)CC3(CCCCC3)SSC[C@H](C(=O)NCCNC(=O)CN)NC(=O)[C@@H](CC(N)=O)NC(=O)[C@H](C(C)C)NC(=O)[C@@H](Cc3ccccc3)NC2=O)cc1 | 18 |  |  | 1.66
CCOc1ccc(C[C@H]2NC(=O)CC3(CCCCC3)SSC[C@H](C(=O)NCCN)NC(=O)[C@@H](CC(N)=O)NC(=O)[C@H](C(C)C)NC(=O)[C@@H](Cc3ccccc3)NC2=O)cc1 | 5.7 |  |  | 0.47
CCOc1ccc(C[C@H]2NC(=O)CC3(CCCCC3)SSC[C@H](C(=O)N[C@H](CCCN=C(N)N)C(=O)NCC(=O)NCCN)NC(=O)[C@@H](CC(N)=O)NC(=O)[C@H](C(C)C)NC(=O)[C@@H](Cc3ccccc3)NC2=O)cc1 | 0.65 |  |  | 0.59
CCOc1ccc(C[C@H]2NC(=O)CC3(CCCCC3)SSC[C@H](C(=O)NCCNC(=O)[C@H](N)CCCCN)NC(=O)[C@@H](CC(N)=O)NC(=O)[C@H](C(C)C)NC(=O)[C@@H](Cc3ccccc3)NC2=O)cc1 | 1.2 |  |  | 0.82
CCOc1ccc(C[C@H]2NC(=O)CC3(CCCCC3)SSC[C@H](C(=O)N3CCCC3C(=O)NCCNC(=O)[C@@H](N)CCCN)NC(=O)[C@@H](CC(N)=O)NC(=O)[C@H](C(C)C)NC(=O)[C@@H](Cc3ccccc3)NC2=O)cc1 (stereo partly drawn) | 0.82 |  |  | 0.95
CCOc1ccc(C[C@H]2NC(=O)CC3(CCCCC3)SSC[C@H](C(=O)N[C@H](CCCN=C(N)N)C(=O)NCC(N)=O)NC(=O)[C@@H](CC(N)=O)NC(=O)[C@H](C(C)C)NC(=O)[C@@H](Cc3ccccc3)NC2=O)cc1 | 1.1 |  |  | 0.56

More lines, main results first:

ED [2] [nM/kg] | pA2 (Vasopressin receptor [3]) | pA2 (Vasopressin receptor [4]) | Structure (SMILES) | ED [1] [nM/kg]
2.1 |  |  | CCOc1ccc(C[C@H]2NC(=O)CC3(CCCCC3)SSC[C@H](C(=O)NCCNC(=O)C(N)CCCN=C(N)N)NC(=O)[C@@H](CC(N)=O)NC(=O)[C@H](C(C)C)NC(=O)[C@@H](Cc3ccccc3)NC2=O)cc1 (stereo partly drawn) | 0.75
27 |  |  | CCOc1ccc(C[C@@H]2NC(=O)CC3(CCCCC3)SSC[C@H](C(=O)NCCNC(=O)C(N)CCCN=C(N)N)NC(=O)[C@@H](CC(N)=O)NC(=O)[C@H](C(C)C)NC(=O)[C@@H](Cc3ccccc3)NC2=O)cc1 (stereo partly drawn) | 0.76
 | 7.95 | 7.54 | CCOc1ccc(C[C@H]2NC(=O)CC3(CCCCC3)SSC[C@@H](C(=O)NCCNC(=O)[C@@H](N)CCCN=C(N)N)NC(=O)[C@H](CC(N)=O)NC(=O)[C@H](C(C)C)NC(=O)[C@H](Cc3ccccc3)NC2=O)cc1 | 
8.4 |  |  | CC(C)[C@@H]1NC(=O)[C@@H](Cc2ccccc2)NC(=O)[C@@H](Cc2ccccc2)NC(=O)CC2(CCCCC2)SSC[C@H](C(=O)NCCNC(=O)C(N)CCCN=C(N)N)NC(=O)[C@@H](CC(N)=O)NC1=O (stereo partly drawn) | 1.7
1.9 |  |  | CCOc1ccc(C[C@H]2NC(=O)CC3(CCCCC3)SSC[C@H](C(=O)NCCNC(=O)[C@H](N)CCCN)NC(=O)[C@@H](CC(N)=O)NC(=O)[C@H](C(C)C)NC(=O)[C@@H](Cc3ccccc3)NC2=O)cc1 | 1.06
 | 6.08 | < 5.5 | CC(C)C[C@H]1NC(=O)CC2(CCCCC2)SSC[C@@H](C(=O)NCCNC(=O)[C@@H](N)CCCN=C(N)N)NC(=O)[C@H](CC(N)=O)NC(=O)[C@H](C(C)C)NC(=O)[C@H](Cc2ccccc2)NC1=O | 
 | 7.64 | 6.91 | CC(C)[C@@H]1NC(=O)[C@H](Cc2ccccc2)NC(=O)[C@@H](Cc2ccccc2)NC(=O)CC2(CCCCC2)SSC[C@@H](C(=O)NCCNC(=O)[C@@H](N)CCCN=C(N)N)NC(=O)[C@H](CC(N)=O)NC1=O | 
 | 6.16 | 5.8 | CC[C@@H](C)[C@H]1NC(=O)CC2(CCCCC2)SSC[C@@H](C(=O)NCCNC(=O)[C@@H](N)CCCN=C(N)N)NC(=O)[C@H](CC(N)=O)NC(=O)[C@H](C(C)C)NC(=O)[C@H](Cc2ccccc2)NC1=O | 
4 |  |  | CCOc1ccc(C[C@H]2NC(=O)CC3(CCCCC3)SSC[C@H](C(=O)NCCNC(=O)[C@@H](N)CCCN)NC(=O)[C@@H](CC(N)=O)NC(=O)[C@H](C(C)C)NC(=O)[C@@H](Cc3ccccc3)NC2=O)cc1 | 0.59
 | 7.97 | 6.39 | CCOc1ccc(C[C@@H]2NC(=O)CC3(CCCCC3)SSC[C@@H](C(=O)NCCNC(=O)[C@@H](N)CCCN=C(N)N)NC(=O)[C@H](CC(N)=O)NC(=O)[C@H](C(C)C)NC(=O)[C@H](Cc3ccccc3)NC2=O)cc1 | 
100 |  |  | CC[C@H](C)[C@H]1NC(=O)CC2(CCCCC2)SSC[C@H](C(=O)NCCNC(=O)C(N)CCCN=C(N)N)NC(=O)[C@@H](CC(N)=O)NC(=O)[C@H](C(C)C)NC(=O)[C@@H](Cc2ccccc2)NC1=O (stereo partly drawn) | 47
> 234 |  |  | CC(C)C[C@H]1NC(=O)CC2(CCCCC2)SSC[C@H](C(=O)NCCNC(=O)C(N)CCCN=C(N)N)NC(=O)[C@@H](CC(N)=O)NC(=O)[C@H](C(C)C)NC(=O)[C@@H](Cc2ccccc2)NC1=O (stereo partly drawn) | 58
0.83 |  |  | CCOc1ccc(C[C@H]2NC(=O)CC3(CCCCC3)SSC[C@H](C(=O)NCCNC(=O)[C@@H](N)CCCN=C(N)N)NC(=O)[C@@H](CC(N)=O)NC(=O)[C@H](C(C)C)NC(=O)[C@@H](Cc3ccccc3)NC2=O)cc1 | 0.47
